ChEMBL document CHEMBL1268974, “Synthesis and antitumour activity of glycyrrhetinic acid derivatives” (Bioorg Med Chem, 2010)
The source made the active and inactive calls. The calls are words filed in the database; no cut-off is given here.

Assays:
Format in all cases: functional, cell-based
8505C = experiment: Cytotoxicity against human 8505C cells after 96 hrs by SRB assay
[1] = Cytotoxicity against human A253 cells after 96 hrs by SRB assay
A2780 = experiment: Cytotoxicity against human A2780 cells after 96 hrs by SRB assay
A549 [2] = experiment: Cytotoxicity against human A549 cells after 96 hrs by SRB assay
DLD-1 = experiment: Cytotoxicity against human DLD1 cells after 96 hrs by SRB assay
[3] = Cytotoxicity against human Lipo cells after 96 hrs by SRB assay
A549 [4] = experiment: Induction of apoptosis in human A549 cells at IC90 concentration after 24 to 48 hrs using acridine orange/ethidium bromide dye by fluorescence microscopic analysis
Outline: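 About 500,000 cells were seeded in flasks and grown for 24 h, then the medium was replaced with compound-containing medium. After 24–48 h, floating cells in the supernatant were pelleted, washed and resuspended in PBS, mixed with acridine orange/ethidium bromide and examined by fluorescence microscopy. Green nuclear fluorescence was scored as apoptotic and red nuclei as necrotic.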

MCF7 = experiment: Cytotoxicity against human MCF7 cells after 96 hrs by SRB assay
SW-1736 = experiment: Cytotoxicity against human SW1736 cells after 96 hrs by SRB assay
[5] = Cytotoxicity against human 518A2 cells after 96 hrs by SRB assay; conditions: 518A2, 96 h
A-431 = experiment: Cytotoxicity against human A431 cells after 96 hrs by SRB assay; conditions: A-431, 96 h
FaDu = experiment: Cytotoxicity against human FADU cells after 96 hrs by SRB assay
HCT-116 = experiment: Cytotoxicity against human HCT116 cells after 96 hrs by SRB assay; conditions: HCT-116, 96 h
HCT-8 = experiment: Cytotoxicity against human HCT8 cells after 96 hrs by SRB assay; conditions: HCT-8, 96 h
HT-29 = experiment: Cytotoxicity against human HT-29 cells after 96 hrs by SRB assay; conditions: HT-29, 96 h
SW480 = experiment: Cytotoxicity against human SW480 cells after 96 hrs by SRB assay; conditions: SW480, 96 h

SMILES: CC1(C)[C@@H](OC(=O)CCN)CC[C@]2(C)[C@H]3C(=O)C=C4[C@@H]5C[C@@](C)(C(=O)OCc6ccccc6)CC[C@]5(C)CC[C@@]4(C)[C@]3(C)CC[C@@H]12
- IC50 (8505C; Homo sapiens, 8505C, 96 h): 3.19 µM
- IC50 ([1]; Homo sapiens, A253, 96 h): 3.05 µM
- IC50 (A2780; Homo sapiens, A2780, 96 h): 1.73 µM
- IC50 (A549 [2]; Homo sapiens, A549, 96 h): 2.76 µM
- IC50 (DLD-1; Homo sapiens, DLD-1, 96 h): 4.54 µM
- IC50 ([3]; Homo sapiens, Lipo, 96 h): 3.25 µM

SMILES: COC(=O)[C@@]1(C)CC[C@]2(C)CC[C@]3(C)C(=CC(=O)[C@@H]4[C@@]5(C)CC[C@H](OC(=O)[C@H](C)N)C(C)(C)[C@@H]5CC[C@]43C)[C@@H]2C1 [listing 1 of 2 here]
- Activity (A549 [4]): Active

SMILES: COC(=O)[C@@]1(C)CC[C@]2(C)CC[C@]3(C)C(=CC(=O)[C@@H]4[C@@]5(C)CC[C@H](OC(=O)CN)C(C)(C)[C@@H]5CC[C@]43C)[C@@H]2C1 [listing 1 of 3 here]
- IC50 (8505C; Homo sapiens, 8505C, 96 h): 7.45 µM
- IC50 ([1]; Homo sapiens, A253, 96 h): 6.26 µM
- IC50 (A2780; Homo sapiens, A2780, 96 h): 5.99 µM
- IC50 (A549 [2]; Homo sapiens, A549, 96 h): 6.42 µM
- IC50 (DLD-1; Homo sapiens, DLD-1, 96 h): 8.59 µM
- IC50 ([3]; Homo sapiens, Lipo, 96 h): 7.54 µM
- IC50 (MCF7; Homo sapiens, MCF7, 96 h): 7.1 µM
- IC50 (SW-1736; Homo sapiens, SW-1736, 96 h): 6.33 µM

SMILES: COC(=O)[C@@]1(C)CC[C@]2(C)CC[C@]3(C)C(=CC(=O)[C@@H]4[C@@]5(C)CC[C@H](OC(=O)CCN)C(C)(C)[C@@H]5CC[C@]43C)[C@@H]2C1
- IC50 (8505C; 8505c): 2.51 µM
- IC50 ([1]; a253): 2.51 µM
- IC50 (A2780; a2780): 1.56 µM
- IC50 (A549 [2]; a549): 1.61 µM
- IC50 (DLD-1; dld-1): 3.52 µM
- IC50 ([3]; lipo): 3.55 µM
- IC50 (MCF7; mcf7): 2.43 µM
- IC50 (SW-1736; sw-1736): 2.48 µM

SMILES: COC(=O)[C@@]1(C)CC[C@]2(C)CC[C@]3(C)C(=CC(=O)[C@@H]4[C@@]5(C)CC[C@H](OC(=O)[C@@H](C)N)C(C)(C)[C@@H]5CC[C@]43C)[C@@H]2C1
- IC50 [5]: 2.26 µM
- IC50 (8505C; Homo sapiens, 8505C, 96 h): 2.92 µM
- IC50 ([1]; Homo sapiens, A253, 96 h): 2.26 µM
- IC50 (A2780; Homo sapiens, A2780, 96 h): 2.24 µM
- IC50 (A-431): 2.36 µM
- IC50 (A549 [2]; Homo sapiens, A549, 96 h): 2.26 µM
- IC50 (DLD-1; Homo sapiens, DLD-1, 96 h): 3.35 µM
- IC50 (FaDu): 2.25 µM
- IC50 (HCT-116): 2.25 µM
- IC50 (HCT-8): 2.26 µM
- IC50 (HT-29): 2.8 µM
- IC50 ([3]; Homo sapiens, Lipo, 96 h): 3.56 µM
- IC50 (MCF7; Homo sapiens, MCF7, 96 h): 2.25 µM
- IC50 (SW-1736; Homo sapiens, SW-1736, 96 h): 2.25 µM
- IC50 (SW480): 3.52 µM

SMILES: COC(=O)[C@@]1(C)CC[C@]2(C)CC[C@]3(C)C(=CC(=O)[C@@H]4[C@@]5(C)CC[C@H](OC(=O)CN)C(C)(C)[C@@H]5CC[C@]43C)[C@@H]2C1 [listing 2 of 3 here]
- Activity (A549 [4]): Active

SMILES: COC(=O)[C@@]1(C)CC[C@]2(C)CC[C@]3(C)C(=CC(=O)[C@@H]4[C@@]5(C)CC[C@H](OC(=O)CN)C(C)(C)[C@@H]5CC[C@]43C)[C@@H]2C1 [listing 3 of 3 here]
- IC50 (8505C; 8505c): 5.71 µM
- IC50 ([1]; a253): 5.5 µM
- IC50 (A2780; a2780): 4.32 µM
- IC50 (A549 [2]; a549): 5.54 µM
- IC50 (DLD-1; dld-1): 6.42 µM
- IC50 ([3]; lipo): 5.92 µM
- IC50 (MCF7; mcf7): 5.73 µM
- IC50 (SW-1736; sw-1736): 5.62 µM

SMILES: CC1(C)[C@@H](OC(=O)CCN)CC[C@]2(C)[C@H]3C(=O)C=C4[C@@H]5C[C@@](C)(C(=O)O)CC[C@]5(C)CC[C@@]4(C)[C@]3(C)CC[C@@H]12
- IC50 (8505C; Homo sapiens, 8505C, 96 h): > 30 µM
- IC50 ([1]; Homo sapiens, A253, 96 h): > 30 µM
- IC50 (A2780; Homo sapiens, A2780, 96 h): > 30 µM
- IC50 (A549 [2]; Homo sapiens, A549, 96 h): > 30 µM
- IC50 (DLD-1; Homo sapiens, DLD-1, 96 h): > 30 µM
- IC50 ([3]; Homo sapiens, Lipo, 96 h): > 30 µM

SMILES: CC(C)OC(=O)[C@@]1(C)CC[C@]2(C)CC[C@]3(C)C(=CC(=O)[C@@H]4[C@@]5(C)CC[C@H](OC(=O)CCN)C(C)(C)[C@@H]5CC[C@]43C)[C@@H]2C1
- IC50 (8505C; Homo sapiens, 8505C, 96 h): 1.96 µM
- IC50 ([1]; Homo sapiens, A253, 96 h): 2.68 µM
- IC50 (A2780; Homo sapiens, A2780, 96 h): 1.31 µM
- IC50 (A549 [2]; Homo sapiens, A549, 96 h): 1.78 µM
- IC50 (DLD-1; Homo sapiens, DLD-1, 96 h): 3.52 µM
- IC50 ([3]; Homo sapiens, Lipo, 96 h): 3.49 µM

SMILES: CC(C)OC(=O)[C@@]1(C)CC[C@]2(C)CC[C@]3(C)C(=CC(=O)[C@@H]4[C@@]5(C)CC[C@H](OC(=O)CN)C(C)(C)[C@@H]5CC[C@]43C)[C@@H]2C1
- IC50 (8505C; Homo sapiens, 8505C, 96 h): 2.76 µM
- IC50 ([1]; Homo sapiens, A253, 96 h): 2.01 µM
- IC50 (A2780; Homo sapiens, A2780, 96 h): 2.24 µM
- IC50 (A549 [2]; Homo sapiens, A549, 96 h): 2.65 µM
- IC50 (DLD-1; Homo sapiens, DLD-1, 96 h): 2.54 µM
- IC50 ([3]; Homo sapiens, Lipo, 96 h): 2.74 µM

SMILES: COC(=O)[C@@]1(C)CC[C@]2(C)CC[C@]3(C)C(=CC(=O)[C@@H]4[C@@]5(C)CC[C@H](OC(=O)[C@H](C)N)C(C)(C)[C@@H]5CC[C@]43C)[C@@H]2C1 [listing 2 of 2 here]
- IC50 (8505C; 8505c): 3.58 µM
- IC50 ([1]; a253): 3.5 µM
- IC50 (A2780; a2780): 2.31 µM
- IC50 (A549 [2]; a549): 3.52 µM
- IC50 (DLD-1; dld-1): 3.61 µM
- IC50 ([3]; lipo): 3.52 µM
- IC50 (MCF7; mcf7): 3.89 µM
- IC50 (SW-1736; sw-1736): 3.98 µM
